From ChEMBL document CHEMBL1681705, “Optimisation of ITK inhibitors through successive iterative design cycles” (Bioorg Med Chem Lett, 2011)

How the values were obtained:
[1] = biological target: CDK6/cyclin D3 (Homo sapiens) (UniProt P30281+Q00534); assay: Inhibition of CDK6/cyclin D3 at 0.1 uM; values are per cent of control
[2] = biological target: Death-associated protein kinase 2 (Homo sapiens) (UniProt Q9UIK4); assay: Inhibition of DAPK2 at 0.1 uM; values are per cent of control
[3] = biological target: Fibroblast growth factor receptor 3 (Homo sapiens) (UniProt P22607); assay: Inhibition of FGFR3 at 1 uM; values are per cent of control
Chain of Fibroblast growth factor receptor 3 (Homo sapiens) (P22607 23-806 limits assumed): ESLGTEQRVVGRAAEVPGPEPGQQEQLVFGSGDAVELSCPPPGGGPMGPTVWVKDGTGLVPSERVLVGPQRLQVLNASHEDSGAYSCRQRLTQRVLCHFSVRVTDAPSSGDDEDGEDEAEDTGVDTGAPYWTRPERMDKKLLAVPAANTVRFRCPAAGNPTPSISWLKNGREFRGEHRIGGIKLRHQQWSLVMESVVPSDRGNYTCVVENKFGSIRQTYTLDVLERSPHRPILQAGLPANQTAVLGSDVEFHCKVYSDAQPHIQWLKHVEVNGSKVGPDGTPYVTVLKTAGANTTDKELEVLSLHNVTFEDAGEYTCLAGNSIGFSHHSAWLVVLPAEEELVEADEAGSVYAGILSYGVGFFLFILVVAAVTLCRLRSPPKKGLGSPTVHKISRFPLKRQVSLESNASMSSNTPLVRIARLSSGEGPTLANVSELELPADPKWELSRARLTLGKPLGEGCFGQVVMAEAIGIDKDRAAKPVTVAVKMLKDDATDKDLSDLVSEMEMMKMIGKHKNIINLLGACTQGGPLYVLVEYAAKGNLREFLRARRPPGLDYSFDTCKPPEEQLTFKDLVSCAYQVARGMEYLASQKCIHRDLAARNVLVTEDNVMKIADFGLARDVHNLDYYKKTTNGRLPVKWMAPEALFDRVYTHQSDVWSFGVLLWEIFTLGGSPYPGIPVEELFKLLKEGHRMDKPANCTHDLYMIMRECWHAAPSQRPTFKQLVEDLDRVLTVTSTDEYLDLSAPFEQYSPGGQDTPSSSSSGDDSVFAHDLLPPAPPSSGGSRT

[4] = biological target: Tyrosine-protein kinase Lck (Homo sapiens) (UniProt P06239); assay: Inhibition of Lck at 0.1 uM; values are per cent of control
Chain of Tyrosine-protein kinase Lck (Homo sapiens) (P06239 2-509 limits assumed): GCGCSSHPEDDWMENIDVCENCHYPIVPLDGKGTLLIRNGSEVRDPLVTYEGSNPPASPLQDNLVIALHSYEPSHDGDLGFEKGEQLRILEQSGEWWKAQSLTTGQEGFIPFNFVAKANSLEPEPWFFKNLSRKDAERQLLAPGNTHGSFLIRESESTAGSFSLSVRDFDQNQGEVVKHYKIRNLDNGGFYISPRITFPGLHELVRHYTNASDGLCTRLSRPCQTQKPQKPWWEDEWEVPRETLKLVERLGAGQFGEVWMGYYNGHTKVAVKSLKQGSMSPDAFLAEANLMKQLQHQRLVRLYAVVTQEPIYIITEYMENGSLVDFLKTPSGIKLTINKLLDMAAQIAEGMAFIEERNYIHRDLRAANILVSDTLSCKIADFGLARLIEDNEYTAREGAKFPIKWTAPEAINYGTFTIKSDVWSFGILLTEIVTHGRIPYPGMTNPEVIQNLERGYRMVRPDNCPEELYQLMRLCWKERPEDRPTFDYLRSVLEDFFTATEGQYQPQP

[5] = biological target: Ribosomal protein S6 kinase alpha-4 (Homo sapiens) (UniProt O75676); assay: Inhibition of MSK2 at 1 uM
Chain of Ribosomal protein S6 kinase alpha-4 (Homo sapiens) (O75676 whole entry, looked up): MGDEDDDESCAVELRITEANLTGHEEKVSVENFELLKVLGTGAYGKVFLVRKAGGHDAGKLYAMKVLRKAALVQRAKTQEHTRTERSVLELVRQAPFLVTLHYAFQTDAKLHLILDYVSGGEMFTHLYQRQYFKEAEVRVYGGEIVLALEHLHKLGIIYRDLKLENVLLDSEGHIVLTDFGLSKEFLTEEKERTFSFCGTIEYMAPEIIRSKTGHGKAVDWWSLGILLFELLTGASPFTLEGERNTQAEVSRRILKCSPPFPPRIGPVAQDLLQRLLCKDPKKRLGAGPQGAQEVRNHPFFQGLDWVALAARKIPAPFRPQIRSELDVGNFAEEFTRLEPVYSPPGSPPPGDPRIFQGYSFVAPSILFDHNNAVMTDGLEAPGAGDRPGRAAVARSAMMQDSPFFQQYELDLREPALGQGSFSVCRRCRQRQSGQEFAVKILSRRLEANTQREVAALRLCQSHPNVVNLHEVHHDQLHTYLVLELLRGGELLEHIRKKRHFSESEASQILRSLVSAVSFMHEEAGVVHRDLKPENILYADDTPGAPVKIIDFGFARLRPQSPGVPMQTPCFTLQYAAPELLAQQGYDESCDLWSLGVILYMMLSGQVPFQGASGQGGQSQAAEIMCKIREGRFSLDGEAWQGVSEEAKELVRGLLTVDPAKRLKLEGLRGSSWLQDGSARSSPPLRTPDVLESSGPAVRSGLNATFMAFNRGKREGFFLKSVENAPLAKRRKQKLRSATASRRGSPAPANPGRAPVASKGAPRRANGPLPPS
Method in brief: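 Single-point screen within a 108-kinase selectivity panel. Each kinase was tested with inhibitor at 0.1 and 1.0 micromolar, and activity was recorded as percent inhibition.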

[6] = biological target: T1, Serine/threonine-protein kinase Sgk1 (Homo sapiens) (UniProt O00141); assay: Inhibition of SGK at 0.1 uM; values are per cent of control
T1 sequence (whole entry): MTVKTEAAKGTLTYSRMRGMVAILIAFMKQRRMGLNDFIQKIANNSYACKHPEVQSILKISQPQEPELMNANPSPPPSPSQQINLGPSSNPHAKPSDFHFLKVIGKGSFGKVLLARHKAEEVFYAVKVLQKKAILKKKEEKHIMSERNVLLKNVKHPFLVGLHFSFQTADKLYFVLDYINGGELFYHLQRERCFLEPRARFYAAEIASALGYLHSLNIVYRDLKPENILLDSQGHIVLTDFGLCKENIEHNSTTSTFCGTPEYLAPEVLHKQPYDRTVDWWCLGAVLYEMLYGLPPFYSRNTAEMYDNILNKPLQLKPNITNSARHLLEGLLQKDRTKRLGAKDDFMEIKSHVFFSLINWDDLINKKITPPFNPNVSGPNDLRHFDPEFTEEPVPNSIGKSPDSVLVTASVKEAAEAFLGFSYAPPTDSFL

[7] = biological target: Receptor-interacting serine/threonine-protein kinase 2 (Homo sapiens) (UniProt O43353); assay: Inhibition of RIPK2 at 0.1 uM; values are per cent of control
Chain of Receptor-interacting serine/threonine-protein kinase 2 (Homo sapiens) (O43353 whole entry): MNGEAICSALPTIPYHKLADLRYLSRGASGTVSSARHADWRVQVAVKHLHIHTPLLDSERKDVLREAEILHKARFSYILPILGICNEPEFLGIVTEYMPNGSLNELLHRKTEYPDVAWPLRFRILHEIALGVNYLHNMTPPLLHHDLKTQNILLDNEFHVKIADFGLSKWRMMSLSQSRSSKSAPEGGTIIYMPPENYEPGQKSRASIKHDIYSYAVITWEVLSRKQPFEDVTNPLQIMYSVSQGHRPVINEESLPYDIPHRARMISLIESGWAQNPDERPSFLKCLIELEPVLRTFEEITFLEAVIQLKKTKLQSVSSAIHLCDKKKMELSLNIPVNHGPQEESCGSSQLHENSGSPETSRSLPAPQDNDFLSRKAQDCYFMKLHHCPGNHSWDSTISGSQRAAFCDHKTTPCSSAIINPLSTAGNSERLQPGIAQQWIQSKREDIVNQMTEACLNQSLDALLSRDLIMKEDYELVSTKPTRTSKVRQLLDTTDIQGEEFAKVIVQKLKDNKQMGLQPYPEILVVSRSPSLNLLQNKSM

[8] = biological target: Fibroblast growth factor receptor 1 (Homo sapiens) (UniProt P11362); assay: Inhibition of FGFR1 at 0.1 uM; values are per cent of control
[9] = biological target: Serine/threonine-protein kinase pim-1 (Homo sapiens) (UniProt P11309); assay: Inhibition of Pim-1 at 0.1 uM; values are per cent of control
Chain of Serine/threonine-protein kinase pim-1 (Homo sapiens) (P11309 whole entry, looked up): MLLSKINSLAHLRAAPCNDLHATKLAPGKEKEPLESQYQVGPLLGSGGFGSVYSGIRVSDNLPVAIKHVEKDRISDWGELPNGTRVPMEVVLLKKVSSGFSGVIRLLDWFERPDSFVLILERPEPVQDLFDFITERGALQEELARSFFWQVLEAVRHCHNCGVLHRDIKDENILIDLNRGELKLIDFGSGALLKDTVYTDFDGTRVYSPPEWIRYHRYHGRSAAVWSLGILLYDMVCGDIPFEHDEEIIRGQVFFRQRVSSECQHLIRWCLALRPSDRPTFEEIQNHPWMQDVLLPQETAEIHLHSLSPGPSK

[10] = biological target: T2, Serine/threonine-protein kinase D2 (Homo sapiens) (UniProt Q9BZL6); assay: Inhibition of PKD2 at 0.1 uM; values are per cent of control
T2 sequence (whole entry): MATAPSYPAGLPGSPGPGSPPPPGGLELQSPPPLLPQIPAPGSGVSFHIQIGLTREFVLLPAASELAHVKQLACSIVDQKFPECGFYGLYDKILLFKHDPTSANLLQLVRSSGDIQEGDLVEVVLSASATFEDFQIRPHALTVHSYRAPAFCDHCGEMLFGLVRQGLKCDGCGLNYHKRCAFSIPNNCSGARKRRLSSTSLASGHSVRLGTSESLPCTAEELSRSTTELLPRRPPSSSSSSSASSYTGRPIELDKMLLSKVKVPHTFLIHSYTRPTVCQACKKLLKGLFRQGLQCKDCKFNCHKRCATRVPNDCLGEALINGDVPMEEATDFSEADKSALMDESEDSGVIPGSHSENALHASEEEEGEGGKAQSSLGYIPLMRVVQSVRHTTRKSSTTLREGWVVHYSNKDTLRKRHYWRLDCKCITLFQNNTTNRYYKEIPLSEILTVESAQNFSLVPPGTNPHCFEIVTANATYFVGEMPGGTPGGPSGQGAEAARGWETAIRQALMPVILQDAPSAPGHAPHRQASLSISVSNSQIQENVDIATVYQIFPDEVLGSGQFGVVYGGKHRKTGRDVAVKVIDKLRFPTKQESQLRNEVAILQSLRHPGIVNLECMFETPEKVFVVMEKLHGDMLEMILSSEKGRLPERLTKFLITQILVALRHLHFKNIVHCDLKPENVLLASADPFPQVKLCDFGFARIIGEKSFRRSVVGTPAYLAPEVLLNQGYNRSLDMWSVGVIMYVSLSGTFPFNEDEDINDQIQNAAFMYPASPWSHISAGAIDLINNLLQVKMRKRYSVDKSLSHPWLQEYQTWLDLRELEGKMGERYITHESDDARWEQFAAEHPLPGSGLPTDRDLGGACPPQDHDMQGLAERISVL

[11] = biological target: Receptor-type tyrosine-protein kinase FLT3 (Homo sapiens) (UniProt P36888); assay: Inhibition of Flt3 at 0.1 uM; values are per cent of control
Chain of Receptor-type tyrosine-protein kinase FLT3 (Homo sapiens) (P36888 whole entry): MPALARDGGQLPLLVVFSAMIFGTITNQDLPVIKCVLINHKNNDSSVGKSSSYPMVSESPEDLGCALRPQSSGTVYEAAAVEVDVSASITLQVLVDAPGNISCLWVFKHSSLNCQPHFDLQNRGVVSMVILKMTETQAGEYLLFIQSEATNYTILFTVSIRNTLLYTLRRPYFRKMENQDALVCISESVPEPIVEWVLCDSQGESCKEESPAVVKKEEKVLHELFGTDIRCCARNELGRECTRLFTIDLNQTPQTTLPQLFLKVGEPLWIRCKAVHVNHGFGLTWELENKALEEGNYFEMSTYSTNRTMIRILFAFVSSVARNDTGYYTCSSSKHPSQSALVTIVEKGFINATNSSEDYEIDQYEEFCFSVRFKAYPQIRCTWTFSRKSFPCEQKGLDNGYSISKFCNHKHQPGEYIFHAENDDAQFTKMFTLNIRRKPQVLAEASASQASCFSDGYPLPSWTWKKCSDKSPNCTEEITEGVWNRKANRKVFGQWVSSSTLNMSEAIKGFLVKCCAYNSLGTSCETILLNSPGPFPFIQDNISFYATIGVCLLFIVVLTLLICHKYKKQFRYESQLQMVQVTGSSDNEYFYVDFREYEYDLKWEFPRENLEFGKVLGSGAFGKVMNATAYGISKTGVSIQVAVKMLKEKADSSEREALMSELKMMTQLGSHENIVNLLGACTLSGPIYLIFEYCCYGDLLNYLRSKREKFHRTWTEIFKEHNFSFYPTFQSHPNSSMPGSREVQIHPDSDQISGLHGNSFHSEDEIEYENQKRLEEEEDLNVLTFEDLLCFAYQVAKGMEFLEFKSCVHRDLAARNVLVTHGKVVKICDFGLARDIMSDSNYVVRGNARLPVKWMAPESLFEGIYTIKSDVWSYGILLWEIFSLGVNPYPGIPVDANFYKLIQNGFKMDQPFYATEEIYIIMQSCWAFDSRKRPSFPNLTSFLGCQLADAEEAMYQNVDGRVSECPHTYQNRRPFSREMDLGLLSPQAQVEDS

Chain of Death-associated protein kinase 2 (Homo sapiens) (Q9UIK4 whole entry, looked up): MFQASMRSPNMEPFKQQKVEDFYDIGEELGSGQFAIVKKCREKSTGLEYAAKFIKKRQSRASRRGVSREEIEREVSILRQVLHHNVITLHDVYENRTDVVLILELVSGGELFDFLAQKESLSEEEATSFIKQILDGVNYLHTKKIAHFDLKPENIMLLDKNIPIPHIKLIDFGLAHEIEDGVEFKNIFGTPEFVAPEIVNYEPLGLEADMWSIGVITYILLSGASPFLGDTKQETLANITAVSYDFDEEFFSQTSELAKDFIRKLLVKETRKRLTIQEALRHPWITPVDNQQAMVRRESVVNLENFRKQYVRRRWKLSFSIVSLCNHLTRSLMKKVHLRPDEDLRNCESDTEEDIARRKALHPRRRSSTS

residual activity [1] [%]	residual activity [3] [%]	residual activity [4] [%]	inhibition [5] [%]	residual activity [6] [%]	residual activity [7] [%]	residual activity [8] [%]	residual activity [9] [%]	residual activity [10] [%]	residual activity [11] [%]	Structure (SMILES)	residual activity [2] [%]
80	-3	61	91	121	94	2	106	93	5	Cc1ccc2cc(-c3n[nH]c4ccc(NC5CCN(Cc6ccccc6)CC5)cc34)[nH]c2c1	106
70	1	27	2	63	87	0	100	41	24	Cc1ccc2cc(-c3n[nH]c4ccc(NC5CCNC5)cc34)[nH]c2c1 (configuration not stated)	91
